Source: ChEMBL document CHEMBL4393701, “Appendix A. dithioloquinolinethiones as new potential multitargeted antibacterial and antifungal agents: Synthesis, biological evaluation and molecular docking studies” (2019)
Values after ≈ are worked out from the molar mass of the structure shown.

Tests used:
Staphylococcus aureus [1] = test: Antibacterial activity against Staphylococcus aureus ATCC 6538 after 24 hrs by iodonitrotetrazolium chloride dye based microdilution method; assay type: functional; conditions: ATCC 6538, 24 h
How it was run: (§1)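 Fresh overnight cultures adjusted spectrophotometrically to 1×10^5 CFU/mL, giving 1.0×10^4 CFU per well in tryptic soy broth. Compounds were dissolved in 5% DMSO and tested at 0.001-1.0 mg/ml by serial dilution; 5% DMSO was the negative control. After 24 h at 37 °C, 0.2 mg/mL INT solution was added for 30 min at 37 °C and OD read at 655 nm. MIC is the lowest concentration giving significant growth inhibition versus the positive control. Duplicates, repeated three times.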

Micrococcus flavus [2] = test: Bactericidal activity against Micrococcus flavus ATCC 10240 incubated for 24 hrs followed by re-plating on tryptic soy broth; assay type: functional; conditions: ATCC 10240, 24 h
How it was run: (§2)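 Bacteria were grown in tryptic soy broth, 1.0×10^4 CFU per well, with compounds in 5% DMSO at 0.001-1.0 mg/ml for 24 h at 37 °C. Then 10 µL was subcultured into fresh TSB. MBC is the lowest concentration showing no growth after subculture, taken as 99.5% kill of the original inoculum. Duplicates, repeated three times.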

Bacillus cereus [3] = test: Bactericidal activity against Bacillus cereus clinical isolate incubated for 24 hrs followed by re-plating on tryptic soy broth; assay type: functional; how it was run: as §2
Trichoderma viride [4] = test: Antifungal activity against Trichoderma viride IAM 5061 after 72 hrs by microdilution technique; assay type: functional; conditions: IAM 5061, 72 h
How it was run: (§3)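 Spores were washed off malt agar with 0.85% saline containing 0.1% Tween 80 and adjusted to about 1.0×10^5 per well. Compounds in 5% DMSO were serially diluted (0.001-1.0 mg/ml) in malt broth with inoculum. Plates were shaken at 160 rpm for 72 h at 28 °C. MIC is the lowest concentration without visible growth under a binocular microscope. Three independent experiments in duplicate.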

Aspergillus versicolor [5] = test: Fungicidal activity against Aspergillus versicolor ATCC 11730 incubated for 72 hrs followed by sub-culturing on broth malt medium and measured after 72 hrs; assay type: functional; conditions: ATCC 11730, 72 h
How it was run: (§4)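 After 72 h exposure in malt broth, 2 µL from test wells was subcultured into wells holding 100 µL broth and incubated a further 72 h at 28 °C. MFC is the lowest concentration with no visible growth, taken as 99.5% kill of the original inoculum. Three independent experiments in duplicate.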

Trichoderma viride [6] = test: Fungicidal activity against Trichoderma viride IAM 5061 incubated for 72 hrs followed by sub-culturing on broth malt medium and measured after 72 hrs; assay type: functional; conditions: IAM 5061, 72 h; how it was run: as §4
Enterobacter cloacae [7] = test: Antibacterial activity against Enterobacter cloacae clinical isolate after 24 hrs by iodonitrotetrazolium chloride dye based microdilution method; assay type: functional; how it was run: as §1
Salmonella typhimurium [8] = test: Bactericidal activity against Salmonella typhimurium ATCC 13311 incubated for 24 hrs followed by re-plating on tryptic soy broth; assay type: functional, Salmonella enterica subsp. enterica serovar Typhimurium; conditions: Salmonella enterica, ATCC 13311, 24 h; how it was run: as §2
Aspergillus ochraceus [9] = test: Antifungal activity against Aspergillus ochraceus ATCC 12066 after 72 hrs by microdilution technique; assay type: functional; conditions: ATCC 12066, 72 h; how it was run: as §3
Escherichia coli [10] = test: Antibacterial activity against Escherichia coli ATCC 35210 after 24 hrs by iodonitrotetrazolium chloride dye based microdilution method; assay type: functional; conditions: ATCC 35210, 24 h; how it was run: as §1
Penicillium cyclopium [11] = test: Antifungal activity against Penicillium verrucosum var. cyclopium food isolate after 72 hrs by microdilution technique; assay type: functional; how it was run: as §3
Aspergillus fumigatus [12] = test: Fungicidal activity against Aspergillus fumigatus ATCC 1022 incubated for 72 hrs followed by sub-culturing on broth malt medium and measured after 72 hrs; assay type: functional; conditions: ATCC 1022, 72 h; how it was run: as §4
Aspergillus versicolor [13] = test: Antifungal activity against Aspergillus versicolor ATCC 11730 after 72 hrs by microdilution method; assay type: functional; conditions: ATCC 11730, 72 h; how it was run: as §3
Penicillium ochrochloron [14] = test: Antifungal activity against Penicillium ochrochloron ATCC 9112 after 72 hrs by microdilution technique; assay type: functional; conditions: ATCC 9112, 72 h; how it was run: as §3
Micrococcus flavus [15] = test: Antibacterial activity against Micrococcus flavus ATCC 10240 after 24 hrs by iodonitrotetrazolium chloride dye based microdilution method; assay type: functional; conditions: ATCC 10240, 24 h; how it was run: as §1
Pseudomonas aeruginosa [16] = test: Antibacterial activity against Pseudomonas aeruginosa ATCC 27853 after 24 hrs by iodonitrotetrazolium chloride dye based microdilution method; assay type: functional; conditions: ATCC 27853, 24 h; how it was run: as §1
[17] = Antifungal activity against Penicillium funiculosum ATCC 36839 after 72 hrs by microdilution technique; assay type: functional; conditions: Talaromyces pinophilus, ATCC 36839, 72 h; how it was run: as §3
[18] = Fungicidal activity against Penicillium funiculosum ATCC 36839 incubated for 72 hrs followed by sub-culturing on broth malt medium and measured after 72 hrs; assay type: functional; conditions: Talaromyces pinophilus, ATCC 36839, 72 h; how it was run: as §4
Escherichia coli [19] = test: Bactericidal activity against Escherichia coli ATCC 35210 incubated for 24 hrs followed by re-plating on tryptic soy broth; assay type: functional; conditions: ATCC 35210, 24 h; how it was run: as §2
Aspergillus niger [20] = test: Fungicidal activity against Aspergillus niger ATCC 6275 incubated for 72 hrs followed by sub-culturing on broth malt medium and measured after 72 hrs; assay type: functional; conditions: ATCC 6275, 72 h; how it was run: as §4
Aspergillus niger [21] = test: Antifungal activity against Aspergillus niger ATCC 6275 after 72 hrs by microdilution technique; assay type: functional; conditions: ATCC 6275, 72 h; how it was run: as §3
Staphylococcus aureus [22] = test: Bactericidal activity against Staphylococcus aureus ATCC 6538 incubated for 24 hrs followed by re-plating on tryptic soy broth; assay type: functional; conditions: ATCC 6538, 24 h; how it was run: as §2
Penicillium cyclopium [23] = test: Fungicidal activity against Penicillium verrucosum var. cyclopium food isolate incubated for 72 hrs followed by sub-culturing on broth malt medium and measured after 72 hrs; assay type: functional; how it was run: as §4
Salmonella typhimurium [24] = test: Antibacterial activity against Salmonella typhimurium ATCC 13311 after 24 hrs by iodonitrotetrazolium chloride dye based microdilution method; assay type: functional, Salmonella enterica subsp. enterica serovar Typhimurium; conditions: Salmonella enterica, ATCC 13311, 24 h; how it was run: as §1
Bacillus cereus [25] = test: Antibacterial activity against Bacillus cereus clinical isolate after 24 hrs by iodonitrotetrazolium chloride dye based microdilution assay; assay type: functional; how it was run: as §1
Enterobacter cloacae [26] = test: Bactericidal activity against Enterobacter cloacae incubated for 24 hrs followed by re-plating on tryptic soy broth; assay type: functional; how it was run: as §2
Listeria monocytogenes [27] = test: Antibacterial activity against Listeria monocytogenes NCTC 7973 after 24 hrs by iodonitrotetrazolium chloride dye based microdilution method; assay type: functional; conditions: NCTC 7973, 24 h; how it was run: as §1
Pseudomonas aeruginosa [28] = test: Bactericidal activity against Pseudomonas aeruginosa ATCC 27853 incubated for 24 hrs followed by re-plating on tryptic soy broth; assay type: functional; conditions: ATCC 27853, 24 h; how it was run: as §2
Aspergillus fumigatus [29] = test: Antifungal activity against Aspergillus fumigatus ATCC 1022 after 72 hrs by microdilution technique; assay type: functional; conditions: ATCC 1022, 72 h; how it was run: as §3
Penicillium ochrochloron [30] = test: Fungicidal activity against Penicillium ochrochloron ATCC 9112 incubated for 72 hrs followed by sub-culturing on broth malt medium and measured after 72 hrs; assay type: functional; conditions: ATCC 9112, 72 h; how it was run: as §4
Listeria monocytogenes [31] = test: Bactericidal activity against Listeria monocytogenes NCTC 7973 incubated for 24 hrs followed by re-plating on tryptic soy broth; assay type: functional; conditions: NCTC 7973, 24 h; how it was run: as §2
Aspergillus ochraceus [32] = test: Fungicidal activity against Aspergillus ochraceus ATCC 12066 incubated for 72 hrs followed by sub-culturing on broth malt medium and measured after 72 hrs; assay type: functional; conditions: ATCC 12066, 72 h; how it was run: as §4

Structure (SMILES)	MIC (Staphylococcus aureus [1]) [µM]	MBC (Micrococcus flavus [2]) [µM]	MBC (Bacillus cereus [3]) [µM]	MIC (Trichoderma viride [4]) [×10⁻² mM]	MFC (Aspergillus versicolor [5]) [×10⁻² mM]	MFC (Trichoderma viride [6]) [×10⁻² mM]	MIC (Enterobacter cloacae [7]) [µM]	MBC (Salmonella typhimurium [8]) [µM]	MIC (Aspergillus ochraceus [9]) [×10⁻² mM]	MIC (Escherichia coli [10]) [µM]	MIC (Penicillium cyclopium [11]) [×10⁻² mM]	MFC (Aspergillus fumigatus [12]) [×10⁻² mM]	MIC (Aspergillus versicolor [13]) [×10⁻² mM]	MIC (Penicillium ochrochloron [14]) [×10⁻² mM]	MIC (Micrococcus flavus [15]) [µM]	MIC (Pseudomonas aeruginosa [16]) [µM]	MIC [17] [×10⁻² mM]	MFC [18] [×10⁻² mM]	MBC (Escherichia coli [19]) [µM]	MFC (Aspergillus niger [20]) [×10⁻² mM]	further results
Cc1ccc2c(c1)-c1c(ssc1=S)C(C)(C)N2C(=O)c1cccnc1	0.3 (≈ 0.115 µg/mL)	0.6 (≈ 0.231 µg/mL)	0.6 (≈ 0.231 µg/mL)	1.04	15.6	2.08	0.3 (≈ 0.115 µg/mL)	0.6 (≈ 0.231 µg/mL)	14.6	12.1 (≈ 4.65 µg/mL)	7.8	15.6	7.8	7.8	12.1 (≈ 4.65 µg/mL)	0.3 (≈ 0.115 µg/mL)	15.6	31.2	0.6 (≈ 0.231 µg/mL)	7.8	MIC (Aspergillus niger [21]): 1.56 ×10⁻² mM; MBC (Staphylococcus aureus [22]): 0.6 µM (≈ 0.231 µg/mL); MFC (Penicillium cyclopium [23]): 15.6 ×10⁻² mM; MIC (Salmonella typhimurium [24]): 0.3 µM (≈ 0.115 µg/mL); MIC (Bacillus cereus [25]): 12.1 µM (≈ 4.65 µg/mL); MBC (Enterobacter cloacae [26]): 0.6 µM (≈ 0.231 µg/mL); MIC (Listeria monocytogenes [27]): 0.3 µM (≈ 0.115 µg/mL); MBC (Pseudomonas aeruginosa [28]): 0.6 µM (≈ 0.231 µg/mL); MIC (Aspergillus fumigatus [29]): 7.8 ×10⁻² mM; MFC (Penicillium ochrochloron [30]): 15.6 ×10⁻² mM; MBC (Listeria monocytogenes [31]): 0.6 µM (≈ 0.231 µg/mL); MFC (Aspergillus ochraceus [32]): 31.2 ×10⁻² mM
CC1(C)S[C@@H]2[C@H](NC(=O)[C@H](N)c3ccccc3)C(=O)N2[C@H]1C(=O)O [AMPICILLIN]	248 (≈ 86.7 µg/mL)	372 (≈ 130 µg/mL)	372 (≈ 130 µg/mL)	–	–	–	744 (≈ 260 µg/mL)	380 (≈ 133 µg/mL)	–	744 (≈ 260 µg/mL)	–	–	–	–	248 (≈ 86.7 µg/mL)	372 (≈ 130 µg/mL)	–	–	1240 (≈ 433 µg/mL)	–	MBC (Staphylococcus aureus [22]): 372 µM (≈ 130 µg/mL); MIC (Salmonella typhimurium [24]): 248 µM (≈ 86.7 µg/mL); MIC (Bacillus cereus [25]): 248 µM (≈ 86.7 µg/mL); MBC (Enterobacter cloacae [26]): 1240 µM (≈ 433 µg/mL); MIC (Listeria monocytogenes [27]): 372 µM (≈ 130 µg/mL); MBC (Pseudomonas aeruginosa [28]): 492 µM (≈ 172 µg/mL); MBC (Listeria monocytogenes [31]): 744 µM (≈ 260 µg/mL)
c1ccc(-c2ccc(C(c3ccccc3)n3ccnc3)cc2)cc1 (stereo unspecified) [BIFONAZOLE]	–	–	–	64	64	80	–	–	48	–	48	64	48	64	–	–	48	64	–	64	MIC (Aspergillus niger [21]): 48 ×10⁻² mM; MFC (Penicillium cyclopium [23]): 64 ×10⁻² mM; MIC (Aspergillus fumigatus [29]): 48 ×10⁻² mM; MFC (Penicillium ochrochloron [30]): 80 ×10⁻² mM; MFC (Aspergillus ochraceus [32]): 80 ×10⁻² mM
CC(=O)N1CCN(c2ccc(OCC3COC(Cn4ccnc4)(c4ccc(Cl)cc4Cl)O3)cc2)CC1 (stereo unspecified) [KETOCONAZOLE]	–	–	–	475	380	570	–	–	38	–	38	95	285	38	–	–	380	380	–	95	MIC (Aspergillus niger [21]): 38 ×10⁻² mM; MFC (Penicillium cyclopium [23]): 57 ×10⁻² mM; MIC (Aspergillus fumigatus [29]): 38 ×10⁻² mM; MFC (Penicillium ochrochloron [30]): 95 ×10⁻² mM; MFC (Aspergillus ochraceus [32]): 95 ×10⁻² mM
CN[C@@H]1[C@H](O[C@H]2[C@H](O[C@H]3[C@H](O)[C@@H](O)[C@H](N=C(N)N)[C@@H](O)[C@@H]3N=C(N)N)O[C@@H](C)[C@]2(O)C=O)O[C@@H](CO)[C@H](O)[C@H]1O [STREPTOMYCIN]	172 (≈ 100 µg/mL)	172 (≈ 100 µg/mL)	86 (≈ 50 µg/mL)	–	–	–	270 (≈ 157 µg/mL)	86 (≈ 50 µg/mL)	–	270 (≈ 157 µg/mL)	–	–	–	–	86 (≈ 50 µg/mL)	172 (≈ 100 µg/mL)	–	–	344 (≈ 200 µg/mL)	–	MBC (Staphylococcus aureus [22]): 344 µM (≈ 200 µg/mL); MIC (Salmonella typhimurium [24]): 43 µM (≈ 25 µg/mL); MIC (Bacillus cereus [25]): 43 µM (≈ 25 µg/mL); MBC (Enterobacter cloacae [26]): 344 µM (≈ 200 µg/mL); MIC (Listeria monocytogenes [27]): 258 µM (≈ 150 µg/mL); MBC (Pseudomonas aeruginosa [28]): 344 µM (≈ 200 µg/mL); MBC (Listeria monocytogenes [31]): 516 µM (≈ 300 µg/mL)
